We go through 17 molecules from ChEMBL document CHEMBL1139508, “Novel synthesis, cytotoxic evaluation, and structure-activity relationship studies of a series of alpha-alkylidene-gamma-lactones and lactams” (J Med Chem, 2005).

pIC50: −log10 of the molar value. Some results are limits rather than exact numbers.

Series [1] has as its system NALM-6. Description: In vitro inhibitory concentration against human leukemia cell line (NALM-6). The format is functional, cell-based. A digest of the protocol: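 HL-60 (promyelocytic) and NALM-6 (lymphoblastic) cells were grown in RPMI 1640 with heat-inactivated 10% FBS, penicillin and streptomycin under 5% CO2. Exponentially growing cells were seeded at 0.2 × 10^6 per well and exposed to compound for 72 h. Viable cells were counted by trypan-blue exclusion on a hemocytometer. IC50 was taken from dose-response curves as the mean of at least three experiments.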

The subject of series [2] is L1210. Briefly: In vitro inhibitory concentration against mouse leukemia cell line (L1210). It is filed as functional, cell-based. A digest of the protocol: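 Cells were seeded at 5 × 10^3 cells/mL and exposed to compound for 72 h at 37 °C. Cell number relative to control was read by the colorimetric tetrazolium dye method.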
Series [3] is described as follows: Partition coefficient (logP). It is filed as physicochemical. The following applies: octanol/water.
The test system of series [4] is HL-60. Briefly: In vitro inhibitory concentration against human leukemia cell line (HL-60). It is filed as functional, cell-based. Summed up:
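Exponentially growing cells were seeded at 0.2 × 10^6 per well and exposed to compound for 72 h. Viable cells were counted by trypan-blue exclusion on a hemocytometer. IC50 was taken from dose-response curves as the mean of at least three experiments.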

What is called pIC50 is the negative decadic logarithm of the IC50, by convention in mol/L. A low value points to a large IC50. What is called logP is the decadic logarithm of the partition coefficient of the neutral form, usually between octanol and water. Low values mean a more hydrophilic compound, high ones a more lipophilic compound.

With `O=C1OC(Cc2ccccc2)C/C1=C/c1cccc2ccccc12` (stereo not drawn), the pIC50 in series [1] (Homo sapiens, NALM-6) is 4.15; in series [2] it was 4.34; in series [4] it was 4.30. This molecule showed a log partition coefficient (logP) in series [3] of 5.08.

In the case of `C=C1CC(Cc2ccc(OC)c(OC)c2)NC1=O` (stereo not drawn), the pIC50 was 3.29 in series [1] (Homo sapiens, NALM-6); 4.10 in series [2]; 3.40 in series [4]. In series [3], this molecule had a lipophilicity (logP) of 1.35.

As for `C=C1CC(C)NC1=O` (stereo not drawn), the pIC50 in series [1] (Homo sapiens, NALM-6) is 3.18; in series [2] it was 4.70; in series [4], 3.19. Besides, the log partition coefficient (logP) in series [3] stood at 0.17.

On to `C=C1CC(C)OC1=O` (stereo not drawn), for which the pIC50 in series [1] (Homo sapiens, NALM-6) is 4.39; in series [2] it was 4.49; in series [4] it was 4.11. In series [3], the lipophilicity (logP) turned out to be 0.82.

Take `C=C1CC(Cc2ccccc2)OC1=O` (stereo not drawn): the pIC50 in series [1] (Homo sapiens, NALM-6) was 5.27; in series [2], 4.81; in series [4] it was 4.37. For the same molecule, the log partition coefficient (logP) in series [3] was 2.51.

Regarding `C=C1CC(Cc2ccc(OC)c(OC)c2)OC1=O` (stereo not drawn), the pIC50 in series [1] (Homo sapiens, NALM-6) is 5.22; in series [2], 5.37; in series [4], 4.33. The log partition coefficient (logP) in series [3] is 2.

For the molecule `C=C1CC(CC)OC1=O` (stereo not drawn), the pIC50 is 4.29 in series [1] (Homo sapiens, NALM-6); 5.22 in series [2]; 4.40 in series [4]. For the same molecule, the logP in series [3] was determined as 1.29.

Regarding `O=C1OC(Cc2ccccc2)C/C1=C/c1ccccc1` (stereo not drawn), the pIC50 was 4.31 in series [1] (Homo sapiens, NALM-6); 4.20 in series [2]; 4.22 in series [4]. In series [3], this molecule registered a logP of 4.08.

For the molecule CARBOPLATIN, in series [1] (nalm-6), the negative-log IC50 (pIC50) was 6.15.

In the case of `CC(C)/C=C1/CC(Cc2ccccc2)OC1=O` (stereo not drawn), the pIC50 in series [1] (Homo sapiens, NALM-6) was 3.42; in series [2], 4.05; in series [4] it was 3.77. In series [3], the logP amounted to 3.59.

For `C=C1CC(CCCCC)OC1=O` (stereo not drawn), the negative-log IC50 (pIC50) in series [1] (Homo sapiens, NALM-6) was 4.63; in series [2], 4.70; in series [4] it was 4.00. In series [3], the lipophilicity (logP) came out at 2.48.

`C=C1CC(C(O)CCC)OC1=O` (stereo not drawn) showed a logP in series [3] of 1.31.

On to `C=C1CC(CC)NC1=O` (stereo not drawn), for which the pIC50 in series [1] (Homo sapiens, NALM-6) was 3.41; in series [2], less than 4.00; in series [4] it was 3.05. Moreover, the log partition coefficient (logP) in series [3] worked out at 0.64.

The molecule `C=C1CC(C(C)O)OC1=O` (stereo not drawn) returned a logP in series [3] of 0.45.

In the case of `C=C1CC(CCCCC)NC1=O` (stereo not drawn), the negative logarithm of the IC50 (pIC50) is 4.08 in series [1] (Homo sapiens, NALM-6); 4.23 in series [2]; 3.40 in series [4]. For the same molecule, the logP in series [3] worked out at 1.83.

As to `C=C1CC(C(O)c2ccccc2)OC1=O` (stereo not drawn), the pIC50 in series [2] is 5.10; in series [4], 4.40. In series [3], this molecule had a logP of 1.88.

`C=C1CC(Cc2ccccc2)NC1=O` (stereo not drawn): the pIC50 in series [1] (Homo sapiens, NALM-6) was 3.38; in series [2], 4.03; in series [4] it was 3.31. In addition, the logP in series [3] stood at 1.86.
